Active and inactive are the calls of the source. The calls are words filed in the database; no cut-off is given here.
How the values were obtained:
[1] = target: DNA topoisomerase 2-alpha (Homo sapiens) (UniProt P11388); test: Inhibition of DNA topoisomerase 2 (unknown origin)-mediated relaxation of supercoiled pHOT DNA after 30 to 45 mins by agarose gel electrophoresis
How it was run: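 Supercoiled pHOT DNA (125 ng) with compound in buffer stated as 0.5 M Tris-HCl pH 8.0, 1.5 M NaCl, 100 mM MgCl2, 5 mM DTT, 300 μg/mL BSA, 20 mM ATP, at 37 °C. Methods state 6 units topo II, figure legend 5 units; 30−45 min, SDS stop. Products run on 1% agarose and stained with ethidium bromide.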

[2] = Cytotoxicity against human MES-SA cells after 72 hrs by Presto Blue assay; type: functional, cell-based
How it was run: (§1)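 MES-SA and doxorubicin-resistant MES-SA/dx5 cells exposed for 72 h, then PrestoBlue added for 3 h at 37 °C, absorbance read at 570 and 600 nm. IC50 by median-effect analysis of six or seven concentrations; mean ± STDEV of three to six independent experiments.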

CCRF-CEM = test: Cytotoxicity against human CCRF-CEM cells after 72 hrs by XTT assay; type: functional, cell-based
How it was run: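 CCRF-CEM T-ALL cells incubated with compound for 72 h. XTT with phenazine methosulfate then added for 6 h at 37 °C, absorbance read at 450 and 630 nm. IC50 from six or seven concentrations by median-effect analysis; mean ± STDEV, n = 3.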

MX1 [3] = test: Cytotoxicity against human MX1 cells after 72 hrs by SRB assay; type: functional, cell-based; settings: MX1, 72 h
[4] = Cytotoxicity against human OECM1 cells after 72 hrs by Alamar blue assay; type: functional, cell-based; settings: OECM1, 72 h
How it was run: (§2)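 Cells exposed to compound for 72 h, then Alamar blue added with a further 10−12 h at 37 °C and a spectrophotometric read. IC50 from six or seven concentrations by median-effect analysis; mean ± STDEV, n = 3. CL141T is a line derived from a patient lung tumor passaged as a SCID mouse xenograft.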

HT-29 = test: Cytotoxicity against human HT-29 cells after 72 hrs by Alamar blue assay; type: functional, cell-based; settings: HT-29, 72 h; how it was run: as §2
[5] = Resistance factor, ratio of IC50 for human KB-VIN10 cells to IC50 for human KB cells; type: functional
HCT-116 = test: Cytotoxicity against human HCT116 cells after 72 hrs by Alamar blue assay; type: functional, cell-based; settings: HCT-116, 72 h; how it was run: as §2
[6] = target: T1, DNA topoisomerase 1 (Homo sapiens) (UniProt P11387); test: Inhibition of DNA topoisomerase 1 (unknown origin)-mediated relaxation of supercoiled pHOT DNA at 25 to 200 uM after 30 to 45 mins by agarose gel electrophoresis
T1 sequence (whole entry): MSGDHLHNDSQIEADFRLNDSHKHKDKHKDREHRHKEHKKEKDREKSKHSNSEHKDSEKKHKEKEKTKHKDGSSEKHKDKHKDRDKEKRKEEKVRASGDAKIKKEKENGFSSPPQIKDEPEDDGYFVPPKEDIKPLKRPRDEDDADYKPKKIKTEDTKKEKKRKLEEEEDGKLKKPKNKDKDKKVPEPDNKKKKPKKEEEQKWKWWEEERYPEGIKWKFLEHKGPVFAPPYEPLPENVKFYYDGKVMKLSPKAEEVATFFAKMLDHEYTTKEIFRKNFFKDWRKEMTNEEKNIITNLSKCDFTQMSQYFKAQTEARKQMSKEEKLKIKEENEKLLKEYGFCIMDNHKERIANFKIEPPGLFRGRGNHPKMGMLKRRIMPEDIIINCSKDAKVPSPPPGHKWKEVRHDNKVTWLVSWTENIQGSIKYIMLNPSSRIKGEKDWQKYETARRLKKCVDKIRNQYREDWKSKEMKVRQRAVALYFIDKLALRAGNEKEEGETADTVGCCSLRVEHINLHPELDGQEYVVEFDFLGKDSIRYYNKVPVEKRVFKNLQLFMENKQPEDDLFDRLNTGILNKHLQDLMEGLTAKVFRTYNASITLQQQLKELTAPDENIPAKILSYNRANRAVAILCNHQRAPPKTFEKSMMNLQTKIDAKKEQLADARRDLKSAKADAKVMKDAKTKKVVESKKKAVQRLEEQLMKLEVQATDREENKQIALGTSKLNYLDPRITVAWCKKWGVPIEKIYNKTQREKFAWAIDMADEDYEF
How it was run: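 Supercoiled pHOT DNA (200 ng) and compound in 10 mM Tris-HCl pH 7.9 with 1 mM EDTA at 37 °C. Reaction started with 1 unit topo I, run 30−45 min, stopped with 10% SDS. Products separated on 1% agarose at 50 V for 90 min and stained with ethidium bromide.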

MES-SA = test: Resistance factor, ratio of IC50 for human MES-SA/Dx5 cells to IC50 for human MES-SA cells; type: functional
PC-3 = test: Cytotoxicity against human PC3 cells after 72 hrs by Alamar blue assay; type: functional, cell-based; settings: PC-3, 72 h; how it was run: as §2
KB = test: Cytotoxicity against human KB cells after 72 hrs by Alamar blue assay
[7] = Cytotoxicity against human MES-SA/Dx5 cells after 72 hrs by Presto Blue assay; type: functional, cell-based; settings: MES-SA/Dx5, 72 h; how it was run: as §1
[8] = Cytotoxicity against human CL141T cells after 72 hrs by Alamar blue assay; type: functional, cell-based; how it was run: as §2
A549 = test: Cytotoxicity against human A549 cells after 72 hrs by Alamar blue assay; type: functional, cell-based; settings: A549, 72 h; how it was run: as §2
[9] = Cytotoxicity against human KB-VIN10 cells after 72 hrs by Alamar blue assay; settings: KB-VIN10, 72 h
[10] = Cytotoxicity against human HEL299 cells; type: cell-based; settings: HEL 299
[11] = Cytotoxicity against human H460 cells after 72 hrs by Alamar blue assay; type: functional, cell-based; settings: NCI-H460, 72 h; how it was run: as §2
Escherichia coli = test: Induction of Escherichia coli pEGFP-N1 DNA interstrand cross-linking at 1 to 10 uM after 2 hrs by alkaline agarose gel shift assay
How it was run: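 Plasmid pEGFP-N1 DNA (1500 ng) incubated with compound at 1, 5 and 10 μM in 3 mM NaCl/1 mM sodium phosphate pH 7.4/1 mM EDTA, 2 h at 37 °C. DNA then BamHI-linearized, EtOH-precipitated, denatured in 0.5 N NaOH/10 mM EDTA, run on 0.8% alkaline agarose at 4 °C (18 V, 22 h), stained with ethidium bromide.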

[12] = Cell cycle arrest in human CL141T cells assessed as accumulation at G2/M phase at 2 x IC50 after 24 hrs by propidium iodide staining-based FACS flow cytometric analysis; type: functional
How it was run: (§3)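 CL141T cells treated at 0.5-, 1- and 2-fold IC50 for 24, 48 and 72 h. Cells fixed in ice-cold 70% EtOH, then stained with 4 μg/mL propidium iodide in PBS with 1% Triton X-100 and 0.1 mg/mL RNase A. Phase distribution from flow cytometry DNA histograms; sub-G1 fraction scored as well.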

Mus musculus [13] = test: Toxicity in nude mouse xenografted with human MX1 cells assessed as body weight loss at 35 mg/kg, iv qd administered 4 days measured for 20 days; type: organism-based; design: dose 35 mg/kg, route intravenous; settings: in vivo, 480 h
[14] = Cell cycle arrest in human CL141T cells assessed as accumulation at sub-G1 phase at 0.5 x IC50 to 2 x IC50 after 72 hrs by propidium iodide staining-based FACS flow cytometric analysis; type: functional; how it was run: as §3
MX1 [15] = test: Antitumor activity against human MX1 cells xenografted in nude mouse assessed as tumor growth inhibition at 35 mg/kg, iv qd administered 4 days measured on day 20 relative to vehicle-treated control; type: functional; settings: read-out: TGI
[16] = Cell cycle arrest in human CL141T cells assessed as accumulation at S phase at 3.75 to 15 uM after 24 hrs by propidium iodide staining-based FACS flow cytometric analysis; type: functional; how it was run: as §3
[17] = Cell cycle arrest in human CL141T cells assessed as accumulation at G2/M phase at 0.5 x IC50 to 1 x IC50 after 48 to 72 hrs by propidium iodide staining-based FACS flow cytometric analysis; type: functional; how it was run: as §3
[18] = target: DNA topoisomerase 2-alpha (Homo sapiens) (UniProt P11388); settings: 50 to 200 uM
[19] = Cell cycle arrest in human CL141T cells assessed as accumulation at G1 phase at 1 x IC50 to 2 x IC50 after 24 hrs by propidium iodide staining-based FACS flow cytometric analysis; type: functional; how it was run: as §3
[20] = Cell cycle arrest in human CL141T cells assessed as accumulation at S phase at 1 x IC50 to 2 x IC50 after 24 hrs by propidium iodide staining-based FACS flow cytometric analysis; type: functional; how it was run: as §3
NCI-H460 [21] = test: Induction of apoptosis in human H460 cells assessed as increase in cleaved PARP expression at IC50 after 24 to 72 hrs by Western blotting analysis; type: functional, cell-based
How it was run: (§4)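 H460 cells treated at IC50 for 24 and 72 h. Lysate proteins separated by SDS-PAGE and blotted to nitrocellulose, blocked in 5% milk/PBST. Primary antibodies to caspase-3, caspase-7, PARP (full-length and cleaved) and β-actin applied for 1 h at room temperature or overnight at 4 °C; HRP secondary with ECL detection.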

Mus musculus [22] = test: Toxicity in nude mouse xenografted with human MX1 cells assessed as body weight loss at 25 mg/kg, iv qd administered 3 days measured for 20 days; type: organism-based; design: dose 25 mg/kg, route intravenous; settings: in vivo, 480 h
NCI-H460 [23] = test: Induction of apoptosis in human H460 cells assessed as increase in cleaved caspase 7 expression at IC50 after 24 to 72 hrs by Western blotting analysis; type: functional, cell-based; how it was run: as §4
NCI-H460 [24] = test: Induction of apoptosis in human H460 cells assessed as increase in apoptotic cells at IC50 after 72 hrs by annexin V-FITC/propidium iodide staining-based FACS flow cytometric analysis (reference value: 9.29%); type: functional
[25] = Cell cycle arrest in human CL141T cells assessed as accumulation at S phase at 0.5 x IC50 after 24 hrs by propidium iodide staining-based FACS flow cytometric analysis; type: functional; how it was run: as §3
MX1 [26] = test: Antitumor activity against human MX1 cells xenografted in nude mouse assessed as tumor growth inhibition at 25 mg/kg, iv qd administered 3 days measured on day 20 relative to vehicle-treated control; type: functional; settings: read-out: TGI
NCI-H460 [27] = test: Induction of apoptosis in human H460 cells assessed as increase in cleaved caspase 3 expression at IC50 after 24 to 72 hrs by Western blotting analysis; type: functional, cell-based; how it was run: as §4
NCI-H460 [28] = test: Induction of apoptosis in human H460 cells assessed as increase in apoptotic cells at IC50 after 24 hrs by annexin V-FITC/propidium iodide staining-based FACS flow cytometric analysis (reference value: 4.1%); type: functional

Sequence of DNA topoisomerase 2-alpha (Homo sapiens) (P11388 whole entry): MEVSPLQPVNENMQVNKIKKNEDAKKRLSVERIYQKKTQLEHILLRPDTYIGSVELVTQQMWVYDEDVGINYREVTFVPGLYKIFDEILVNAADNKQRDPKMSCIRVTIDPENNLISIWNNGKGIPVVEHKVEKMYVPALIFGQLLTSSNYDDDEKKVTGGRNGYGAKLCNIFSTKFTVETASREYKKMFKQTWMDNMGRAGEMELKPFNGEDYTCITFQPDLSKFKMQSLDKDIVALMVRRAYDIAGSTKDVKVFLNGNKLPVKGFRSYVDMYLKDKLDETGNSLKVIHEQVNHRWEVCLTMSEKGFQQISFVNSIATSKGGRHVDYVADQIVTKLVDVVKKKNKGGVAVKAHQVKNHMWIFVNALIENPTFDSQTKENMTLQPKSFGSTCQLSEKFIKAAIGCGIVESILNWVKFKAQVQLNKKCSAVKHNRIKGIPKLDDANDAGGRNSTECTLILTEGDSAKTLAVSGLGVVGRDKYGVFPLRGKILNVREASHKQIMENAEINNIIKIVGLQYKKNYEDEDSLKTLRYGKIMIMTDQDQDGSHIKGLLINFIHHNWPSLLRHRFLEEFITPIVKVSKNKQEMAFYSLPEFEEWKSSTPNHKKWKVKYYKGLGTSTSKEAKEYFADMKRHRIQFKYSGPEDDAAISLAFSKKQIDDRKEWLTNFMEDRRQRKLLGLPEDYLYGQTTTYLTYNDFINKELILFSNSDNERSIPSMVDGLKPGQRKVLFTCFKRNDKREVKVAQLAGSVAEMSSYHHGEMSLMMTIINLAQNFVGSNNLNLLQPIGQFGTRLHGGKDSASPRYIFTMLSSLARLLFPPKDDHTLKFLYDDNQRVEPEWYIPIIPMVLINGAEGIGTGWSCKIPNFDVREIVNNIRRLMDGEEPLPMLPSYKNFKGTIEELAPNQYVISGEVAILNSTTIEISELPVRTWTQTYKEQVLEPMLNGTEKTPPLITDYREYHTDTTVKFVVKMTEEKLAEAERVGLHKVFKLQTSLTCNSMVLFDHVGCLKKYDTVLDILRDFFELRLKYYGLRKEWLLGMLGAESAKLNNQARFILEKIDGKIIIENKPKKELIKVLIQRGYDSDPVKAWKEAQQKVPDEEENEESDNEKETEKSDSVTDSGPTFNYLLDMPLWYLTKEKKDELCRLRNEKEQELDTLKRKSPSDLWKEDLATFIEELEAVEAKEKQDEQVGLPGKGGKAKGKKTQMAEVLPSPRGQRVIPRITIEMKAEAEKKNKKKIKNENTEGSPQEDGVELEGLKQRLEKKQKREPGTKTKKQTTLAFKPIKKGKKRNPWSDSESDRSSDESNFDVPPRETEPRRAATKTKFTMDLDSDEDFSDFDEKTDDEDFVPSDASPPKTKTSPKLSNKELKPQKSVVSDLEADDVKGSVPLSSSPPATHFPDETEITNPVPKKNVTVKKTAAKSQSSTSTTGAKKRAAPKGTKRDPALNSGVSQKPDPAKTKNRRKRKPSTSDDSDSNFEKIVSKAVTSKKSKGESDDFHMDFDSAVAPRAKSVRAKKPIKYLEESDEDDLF

Structure (SMILES)	IC50 [2] [µM]	IC50 (CCRF-CEM) [µM]	IC50 (MX1 [3]) [µM]	IC50 [4] [µM]	IC50 (HT-29) [µM]	Ratio IC50 [5]	IC50 (HCT-116) [µM]	Ratio IC50 (MES-SA)	IC50 (PC-3) [µM]	IC50 (KB) [µM]	IC50 [7] [µM]	IC50 [8] [µM]	IC50 (A549) [µM]	IC50 [9] [µM]	IC50 [10] [µM]	IC50 [11] [µM]	Activity (Escherichia coli)	Activity [12]	Activity [14]	Activity [17]	further results
CCNC(=O)OCc1c(COC(=O)NCC)c2n(c1C)Cc1c(c3ccccc3n1C)C2	0.78	0.04	0.46	1.9	11.3	0.94	2.33	0.36	4.11	2.75	0.28	2.84	4.83	2.6	15.5	–	–	–	–	–	inhibition [1]: Dose-dependent effect; inhibition [6]: Active
CCNC(=O)OCc1c(COC(=O)NCC)c2n(c1C)Cc1c(c3ccccc3n1CC)C2	–	0.14	–	4.9	–	–	3.22	–	4.61	–	–	1.4	–	–	–	5.14	Active	–	–	–	–
CC(C)NC(=O)OCc1c(COC(=O)NC(C)C)c(-c2ccc(F)cc2)n2c1Cc1c(n(C)c3ccccc13)C2	–	0.11	2.19	6.56	–	1.1	6.09	–	6.71	14.2	–	7.46	–	15.6	25.9	–	Active	inactive	Active	Active	Activity (Mus musculus [13]): Toxic; inhibition in vivo at 35 mg/kg (MX1 [15]): > 99%; Activity [16]: Active
COc1cc([C@@H]2c3cc4c(cc3[C@@H](O[C@@H]3O[C@@H]5CO[C@@H](C)O[C@H]5[C@H](O)[C@H]3O)[C@H]3COC(=O)[C@H]23)OCO4)cc(OC)c1O	–	–	–	–	–	–	–	–	–	–	–	–	–	–	–	–	–	–	–	–	inhibition [18]: Active
CCn1c2c(c3ccccc31)Cc1c(CO)c(CO)c(C)n1C2	0.4	0.1	–	1.17	6.15	0.62	1.71	0.6	2.66	1.47	0.24	0.79	2.97	0.9	2.24	0.73	Active	inactive	Active	Active	Activity [19]: Active; Activity [20]: Active; Activity (NCI-H460 [21]): Active; Activity (Mus musculus [22]): Toxic; Activity (NCI-H460 [23]): Active; Activity (NCI-H460 [24]): 43.52%; Activity [25]: Active; inhibition in vivo at 25 mg/kg (MX1 [26]): > 99%; Activity (NCI-H460 [27]): Active; Activity (NCI-H460 [28]): 12.92%
